Laboratory results published in ChEMBL document CHEMBL1208679, “Synthesis and evaluation of a new series of Neuropeptide S receptor antagonists” (Bioorg Med Chem Lett, 2010).
pEC50, pIC50: −log10 of the molar value. Calls of active or inactive are those of the source. The rule behind the calls is not given here.

Tests used:
[1] = target: T1, MDR1 (ABCB1, P-glycoprotein) (Homo sapiens, UniProt P08183); experiment: Permeability of the compound assessed as MDR1-mediated directional transport ratio by cell based assay; conditions: not told
T1 sequence (P08183 whole entry): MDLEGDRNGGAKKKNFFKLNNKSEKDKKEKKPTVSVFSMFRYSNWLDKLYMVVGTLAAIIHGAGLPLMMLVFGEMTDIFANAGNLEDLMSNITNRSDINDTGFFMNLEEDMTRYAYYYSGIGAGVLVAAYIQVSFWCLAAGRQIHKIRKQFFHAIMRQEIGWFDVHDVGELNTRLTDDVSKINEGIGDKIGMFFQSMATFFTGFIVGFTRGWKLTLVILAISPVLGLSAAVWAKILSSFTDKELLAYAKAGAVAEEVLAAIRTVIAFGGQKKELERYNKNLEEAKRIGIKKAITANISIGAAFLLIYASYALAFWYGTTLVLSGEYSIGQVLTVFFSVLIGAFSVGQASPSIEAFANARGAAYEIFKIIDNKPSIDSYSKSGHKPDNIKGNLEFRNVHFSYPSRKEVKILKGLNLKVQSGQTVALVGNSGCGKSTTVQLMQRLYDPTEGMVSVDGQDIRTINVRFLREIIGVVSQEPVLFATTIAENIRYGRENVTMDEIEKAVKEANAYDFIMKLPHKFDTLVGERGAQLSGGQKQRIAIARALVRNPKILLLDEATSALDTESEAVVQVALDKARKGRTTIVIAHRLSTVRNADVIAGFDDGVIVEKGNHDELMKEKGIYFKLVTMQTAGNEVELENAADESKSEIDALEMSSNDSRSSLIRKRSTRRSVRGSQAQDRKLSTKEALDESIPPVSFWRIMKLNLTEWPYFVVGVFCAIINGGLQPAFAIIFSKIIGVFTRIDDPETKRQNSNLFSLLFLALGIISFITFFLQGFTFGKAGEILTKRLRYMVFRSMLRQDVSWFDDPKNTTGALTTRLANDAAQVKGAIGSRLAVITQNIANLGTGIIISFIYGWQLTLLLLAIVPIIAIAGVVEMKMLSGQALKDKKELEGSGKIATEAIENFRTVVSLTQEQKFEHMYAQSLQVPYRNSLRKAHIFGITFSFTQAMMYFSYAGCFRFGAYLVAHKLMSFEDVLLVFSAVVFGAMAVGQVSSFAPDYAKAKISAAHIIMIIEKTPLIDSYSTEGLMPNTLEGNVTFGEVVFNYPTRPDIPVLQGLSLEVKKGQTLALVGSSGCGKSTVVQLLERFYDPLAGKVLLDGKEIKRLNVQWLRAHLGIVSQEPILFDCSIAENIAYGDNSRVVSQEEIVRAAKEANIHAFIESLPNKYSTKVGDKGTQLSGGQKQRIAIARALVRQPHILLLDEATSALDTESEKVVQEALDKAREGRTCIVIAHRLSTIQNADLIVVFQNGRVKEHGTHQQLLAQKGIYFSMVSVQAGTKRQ
Outline: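 MDR1 directional transport ratio, calculated as (B to A)/(A to B). Average of three experiments.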

Neuropeptide S receptor [2] = target: T2, Neuropeptide S receptor (Homo sapiens, UniProt Q6W5P4); experiment: Antagonist activity at human recombinant NPS receptor expressed in CHOK1 cells assessed as inhibition of NPS-induced calcium mobilization by FLIPR assay; assay type: functional, cell-based, CHO-K1
T2 sequence (Q6W5P4 whole entry): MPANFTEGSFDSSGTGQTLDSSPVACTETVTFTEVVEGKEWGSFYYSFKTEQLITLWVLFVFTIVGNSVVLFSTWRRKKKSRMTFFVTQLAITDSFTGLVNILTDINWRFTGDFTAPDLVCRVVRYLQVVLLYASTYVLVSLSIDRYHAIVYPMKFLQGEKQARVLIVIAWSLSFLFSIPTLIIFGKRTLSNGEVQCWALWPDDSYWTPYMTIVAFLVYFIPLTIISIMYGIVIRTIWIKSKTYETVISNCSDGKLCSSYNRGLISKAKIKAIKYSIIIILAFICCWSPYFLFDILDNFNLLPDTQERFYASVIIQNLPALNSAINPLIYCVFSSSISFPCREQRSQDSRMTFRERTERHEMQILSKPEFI
Outline: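 Dual-sequence FLIPR Ca2+ mobilization in CHOK1 cells expressing recombinant NPSR, plated 24 h before the run. Fluo4AM dye loaded 1 h at 37 °C, 5% CO2. Cells incubated with titrated compound for 4 min, then an EC80 of human NPS added and read for another 4 min. Inhibition calculated against NPS-stimulated control wells. IC50 from 4-parameter logistic fits, averaged over at least two experiments.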

[3] = target: T1, MDR1 (ABCB1, P-glycoprotein); experiment: (§1) Permeability of the compound assessed as MDR1-passive permeability by cell based assay; conditions: not told; read-out: permeability
Outline: (§2)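 Passive permeability expressed as Papp in 10^-6 cm/s.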

[4] = Protein binding in human plasma; conditions: read-out: PPB (converted)
[5] = Drug level in rat plasma at 30 mg/kg, ip after 2 hrs; assay type: ADME, organism-based; set-up: dose 30 mg/kg, route intraperitoneal; conditions: read-out: Drug uptake
Outline: (§3)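 Rats dosed 30 mg/kg ip. Plasma, brain and CSF levels measured at 0.5 h and 2.0 h and reported in nM.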

Rattus norvegicus [6] = experiment: Ex vivo receptor occupancy in ip dosed rat brain anterior olfactory nucleus assessed inhibition of [125I]NPS binding after 30 mins; assay type: functional, organism-based
Outline: (§4)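 Compound given 30 mg/kg ip in 25% HPB cyclodextrin. Brain taken 30 min after dosing (n = 4 rats, 2–3 sections/rat). Tissue sections incubated with 0.5 nM 125I-hNPS for 30 min, with 2 µM unlabeled hNPS defining nonspecific binding. Mean percent occupancy in AON, DEN or SC relative to vehicle was plotted against plasma compound concentration, with IC50 from nonlinear regression.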

Neuropeptide S receptor [7] = target: T3, Neuropeptide S receptor (Rattus norvegicus, UniProt P0C0L6); experiment: Displacement of [3H]quinolinone from rat NPS receptor
T3 sequence (P0C0L6 whole entry): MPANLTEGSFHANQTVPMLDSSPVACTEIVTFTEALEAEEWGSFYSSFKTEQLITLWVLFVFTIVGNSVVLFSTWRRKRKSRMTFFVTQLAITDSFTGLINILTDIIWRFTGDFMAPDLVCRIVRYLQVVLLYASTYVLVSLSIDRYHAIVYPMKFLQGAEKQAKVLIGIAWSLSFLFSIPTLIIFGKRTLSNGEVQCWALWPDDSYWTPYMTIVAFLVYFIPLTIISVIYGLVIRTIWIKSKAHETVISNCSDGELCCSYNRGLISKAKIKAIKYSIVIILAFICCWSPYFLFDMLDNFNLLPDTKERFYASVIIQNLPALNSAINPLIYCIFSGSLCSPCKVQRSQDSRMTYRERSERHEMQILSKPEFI

[8] = Drug level in rat cerebrospinal fluid at 30 mg/kg, ip after 2 hrs; assay type: ADME, organism-based; set-up: dose 30 mg/kg, route intraperitoneal; conditions: read-out: Drug uptake; outline: as §3
[9] = Drug level in rat brain at 30 mg/kg, ip after 2 hrs; assay type: ADME, organism-based; set-up: dose 30 mg/kg, route intraperitoneal; conditions: read-out: Drug uptake; outline: as §3
[10] = target: ATP-dependent translocase ABCB1 (Homo sapiens, UniProt P08183); experiment: as §1; outline: as §2
Chain of ATP-dependent translocase ABCB1 (P08183 whole entry): as the sequence (P08183 whole entry) above

[11] = Drug level in rat plasma at 30 mg/kg, ip after 0.5 hrs; assay type: ADME, organism-based; set-up: dose 30 mg/kg, route intraperitoneal; conditions: read-out: Drug uptake; outline: as §3
Neuropeptide S receptor [12] = target: T3, Neuropeptide S receptor; experiment: Displacement of [125I]NPS from NPS receptor in rat brain superior coliculus after 30 mins; assay type: tissue-based
Outline: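 Rat brain sections from vehicle-treated animals (25% HPB cyclodextrin/75% sterile water, ip), preincubated in vitro with titrated compound. Nonspecific binding from co-incubation with 2 µM unlabeled hNPS. 2–3 sections per concentration. Mean ± SEM.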

[13] = Drug level in rat cerebrospinal fluid at 30 mg/kg, ip after 0.5 hrs; assay type: ADME, organism-based; set-up: dose 30 mg/kg, route intraperitoneal; conditions: read-out: Drug uptake; outline: as §3
Rattus norvegicus [14] = experiment: Ex vivo receptor occupancy in ip dosed rat brain superior coliculus assessed inhibition of [125I]NPS binding after 30 mins; assay type: functional, organism-based; outline: as §4
[15] = Drug level in rat brain at 30 mg/kg, ip after 0.5 hrs; assay type: ADME, organism-based; set-up: dose 30 mg/kg, route intraperitoneal; conditions: read-out: Drug uptake; outline: as §3
Rattus norvegicus [16] = experiment: Ex vivo receptor occupancy in ip dosed rat brain dorsal endopiriform nucleus assessed inhibition of [125I]NPS binding after 30 mins; assay type: functional, organism-based; outline: as §4
Plasma = experiment: Protein binding in human plasma; assay type: ADME, cell-free
Rattus norvegicus [17] = experiment: Ex vivo receptor occupancy of NPS receptor in rat brain superior coliculus at 30 mg/kg, ip after 30 mins; assay type: functional, organism-based; set-up: dose 30 mg/kg; outline: as §4
Rattus norvegicus [18] = experiment: Ex vivo receptor occupancy of NPS receptor in rat brain anterior olfactory nucleus at 30 mg/kg, ip after 30 mins; assay type: functional, organism-based; set-up: dose 30 mg/kg; outline: as §4
Rattus norvegicus [19] = experiment: Ex vivo receptor occupancy of NPS receptor in rat brain dorsal endopiriform nucleus at 30 mg/kg, ip after 30 mins; assay type: functional, organism-based; set-up: dose 30 mg/kg; outline: as §4

Structure (SMILES)	efflux ratio [1]	pIC50 (Neuropeptide S receptor [2])	Papp [3] [×10⁻⁶ cm/s]	further results
CN1CCN(C2(CN(Cc3cc4ccccc4n(C)c3=O)C(=O)C3CCCCC3)CCCCC2)CC1	10.6	7.74		
CC(CCN1CCCC1)N(Cc1cc2ccccc2n(C)c1=O)C(=O)C1CCCCC1 (configuration not stated)		5.80		
CC(CCN1CCOCC1)N(Cc1cc2ccccc2n(C)c1=O)C(=O)C1CCCCC1 (configuration not stated)		6.14		
Cn1c(=O)c(CN(C(=O)C2CCCCC2)C(C)(C)CCN2CCCC2)cc2ccccc21		6.49		
Cn1c(=O)c(CN(C(=O)C2CCCCC2)C(C)(C)CCN2CCCCC2)cc2ccccc21	36	7.51	25	
Cn1c(=O)c(CN(C(=O)C2CCCCC2)C(C)(C)CCN2CCOCC2)cc2ccccc21	2	6.84	23	
CCC(CC)(CCN1CCOCC1)N(Cc1cc2ccccc2n(C)c1=O)C(=O)C1CCCCC1		6.99		
Cn1c(=O)c(CN(C(=O)C2CCCCC2)C2(CCN3CCOCC3)CCCCC2)cc2ccccc21		6.40		
CCC(C)(CCN1CCCCC1)N(Cc1cc2ccccc2n(C)c1=O)C(=O)C1CCCCC1 (racemic)	43	8.15	28	fraction unbound [4]: 0.11
CCC(C)(CCN1CCC(F)CC1)N(Cc1cc2ccccc2n(C)c1=O)C(=O)C1CCCCC1 (racemic)	2.6	7.85	33	
CCC(C)(CCN1CCC(F)(F)CC1)N(Cc1cc2ccccc2n(C)c1=O)C(=O)C1CCCCC1 (racemic)	1.1	7.66	25	fraction unbound [4]: 0.03
CCC(C)(CCN1CCOCC1)N(Cc1cc2ccccc2n(C)c1=O)C(=O)C1CCCCC1 (racemic)		7.64	18	
CCC(C)(CCN1CCOCC1)N(Cc1cc2ccccc2n(C)c1=O)C(=O)C1CCCCC1 (single isomer, unassigned; enantiomer 1) [listing 1 of 2 here]		8.00		concentration at 2 h [5]: 2300 nM; pIC50 (Rattus norvegicus [6]; 0.5 h): 6.24; pEC50 (Neuropeptide S receptor [7]): 8.89; concentration at 2 h [8]: 45 nM; concentration at 2 h [9]: 665 nM; permeability [10]: 36 ×10⁻⁶ cm/s; concentration at 0.5 h [11]: 4340 nM; pIC50 (Neuropeptide S receptor [12]): 8.84; concentration at 0.5 h [13]: 101 nM; pIC50 (Rattus norvegicus [14]; 0.5 h): 6.89; concentration at 0.5 h [15]: 1690 nM; pIC50 (Rattus norvegicus [16]; 0.5 h): 6.42; PPB (Plasma): 82%
CCC(C)(CCN1CCOCC1)N(Cc1cc2ccccc2n(C)c1=O)C(=O)C1CCCCC1 (single isomer, unassigned; enantiomer 1) [listing 2 of 2 here]				Activity (Rattus norvegicus [17]): Active; Activity (Rattus norvegicus [18]): Active; Activity (Rattus norvegicus [6]): Dose-dependent effect; Activity (Rattus norvegicus [19]): Active; Activity (Rattus norvegicus [14]): Dose-dependent effect; Activity (Rattus norvegicus [16]): Dose-dependent effect
CCC(C)(CCN1CCOCC1)N(Cc1cc2ccccc2n(C)c1=O)C(=O)C1CCCCC1 (single isomer, unassigned; enantiomer 2)		6.11		
